Measurements from ChEMBL document CHEMBL4138271, “Crystal Structures and Human Leukemia Cell Apoptosis Inducible Activities of Parthenolide Analogues Isolated from Piptocoma rufescens” (J Nat Prod, 2018).
Blank lines part the entries; values can stand above or below the compound they belong to. Activity calls are given as the source filed them. The calls are words filed in the database; no cut-off is given here.

Legend:
[1] = test system: EOL1; assay: Induction of apoptosis in human EOL-1 cells assessed as late apoptotic cells at 2.8 uM after 24 hrs by Annexin-V FITC/7-AAD staining based flow cytometric method (reference value: 0.535%); type: functional
[2] = test system: MOLM-13; assay: Induction of apoptosis in human MOLM13 cells assessed as necrotic cells at 0.56 uM after 24 hrs by Annexin-V FITC/7-AAD staining based flow cytometric method (reference value: 0%); type: functional
[3] = test system: MOLM-13; assay: Induction of apoptosis in human MOLM13 cells assessed as late apoptotic cells at 2.8 uM after 24 hrs by Annexin-V FITC/7-AAD staining based flow cytometric method (reference value: 1.43%); type: functional
[4] = test system: EOL1; assay: Induction of apoptosis in human EOL-1 cells assessed as early apoptotic cells at 1.1 uM after 24 hrs by Annexin-V FITC/7-AAD staining based flow cytometric method (reference value: 1.94%); type: functional
[5] = test system: MOLM-13; assay: Induction of apoptosis in human MOLM13 cells assessed as caspase-3 activation at 10 uM after 72 hrs by immunoblotting analysis; type: functional, cell-based
How it was run: (§1)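 MOLM-13 cells treated 72 h with test compounds at 10 μM or PKC412 at 10 nM. Cells washed in ice-cold PBS, lysed at 10^8 cells/mL in NP-40 hypertonic buffer (pH 7.5) with protease/phosphatase inhibitors, then run on SDS-PAGE and PVDF. Blots probed 12 h with rabbit monoclonal cleaved caspase-3 (Asp175), β-actin as loading control. Representative of three independent experiments.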

[6] = test system: EOL1; assay: Induction of apoptosis in human EOL-1 cells assessed as live cells at 0.56 uM after 24 hrs by Annexin-V FITC/7-AAD staining based flow cytometric method (reference value: 97.5%); type: functional
[7] = test system: MOLM-13; assay: Induction of apoptosis in human MOLM13 cells assessed as necrotic cells at 2.8 uM after 24 hrs by Annexin-V FITC/7-AAD staining based flow cytometric method (reference value: 0%); type: functional
[8] = test system: MOLM-13; assay: Cytotoxicity against human MOLM13 cells after 72 hrs by MTS assay; type: functional, cell-based; conditions: MOLM-13, 72 h
[9] = test system: EOL1; assay: Induction of apoptosis in human EOL-1 cells assessed as early apoptotic cells at 0.56 uM after 24 hrs by Annexin-V FITC/7-AAD staining based flow cytometric method (reference value: 1.94%); type: functional
[10] = test system: MOLM-13; assay: Induction of apoptosis in human MOLM13 cells assessed as live cells at 0.56 uM after 24 hrs by Annexin-V FITC/7-AAD staining based flow cytometric method (reference value: 86.8%); type: functional
[11] = test system: MOLM-13; assay: Synergistic antileukemic activity against human MOLM13 cells assessed as concentration required for <= 75% cell survival after 72 hrs in presence of midostaurin by CellTiter 96 AQueous One solution cell proliferation assay; type: functional
[12] = test system: EOL1; assay: Induction of apoptosis in human EOL-1 cells assessed as live cells at 1.1 uM after 24 hrs by Annexin-V FITC/7-AAD staining based flow cytometric method (reference value: 97.5%); type: functional
[13] = test system: EOL1; assay: Induction of apoptosis in human EOL-1 cells assessed as necrotic cells at 2.8 uM after 24 hrs by Annexin-V FITC/7-AAD staining based flow cytometric method (reference value: 0.032%); type: functional
[14] = test system: EOL1; assay: Induction of apoptosis in human EOL-1 cells assessed as necrotic cells at 0.56 uM after 24 hrs by Annexin-V FITC/7-AAD staining based flow cytometric method (reference value: 0.032%); type: functional
[15] = target: Transcription factor p65 (Homo sapiens) (UniProt Q04206); assay: Inhibition of NFkappaB p65 in human MOLM13 cells at 10 uM after 72 hrs by immunoblotting method; type: cell-based
How it was run: (§2)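 MOLM-13 or EOL-1 cells treated 72 h at 10 μM. Cells washed in ice-cold PBS and lysed in hypertonic NP-40 buffer (10 mM HEPES pH 7.5, 0.5 M NaCl) with protease/phosphatase inhibitors. Protein measured by BCA; SDS-PAGE onto PVDF. Probed 12 h with rabbit monoclonal NF-κB-p65 antibody, goat β-actin as loading control, then chemiluminescence. Blots representative of three independent experiments.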

[16] = test system: MOLM-13; assay: Induction of apoptosis in human MOLM13 cells assessed as late apoptotic cells at 0.56 uM after 24 hrs by Annexin-V FITC/7-AAD staining based flow cytometric method (reference value: 1.43%); type: functional
[17] = test system: EOL1; assay: Induction of apoptosis in human EOL-1 cells assessed as early apoptotic cells at 2.8 uM after 24 hrs by Annexin-V FITC/7-AAD staining based flow cytometric method (reference value: 1.94%); type: functional
[18] = test system: EOL1; assay: Induction of apoptosis in human EOL-1 cells assessed as late apoptotic cells at 0.56 uM after 24 hrs by Annexin-V FITC/7-AAD staining based flow cytometric method (reference value: 0.535%); type: functional
[19] = test system: MOLM-13; assay: Induction of apoptosis in human MOLM13 cells assessed as late apoptotic cells at 1.1 uM after 24 hrs by Annexin-V FITC/7-AAD staining based flow cytometric method (reference value: 1.43%); type: functional
[20] = test system: MOLM-13; assay: Induction of apoptosis in human MOLM13 cells assessed as live cells at 1.1 uM after 24 hrs by Annexin-V FITC/7-AAD staining based flow cytometric method (reference value: 86.8%); type: functional
[21] = test system: EOL1; assay: Induction of apoptosis in human EOL-1 cells assessed as necrotic cells at 1.1 uM after 24 hrs by Annexin-V FITC/7-AAD staining based flow cytometric method (reference value: 0.032%); type: functional
[22] = test system: EOL1; assay: Cytotoxicity against human EOL-1 cells after 72 hrs by MTS assay; type: functional, cell-based; conditions: EOL1, 72 h
[23] = test system: MOLM-13; assay: Induction of apoptosis in human MOLM13 cells assessed as live cells at 2.8 uM after 24 hrs by Annexin-V FITC/7-AAD staining based flow cytometric method (reference value: 86.8%); type: functional
[24] = test system: MOLM-13; assay: Induction of apoptosis in human MOLM13 cells assessed as early apoptotic cells at 2.8 uM after 24 hrs by Annexin-V FITC/7-AAD staining based flow cytometric method (reference value: 11.8%); type: functional
[25] = test system: HT-29; assay: Cytotoxicity against human HT-29 cells after 72 hrs by MTS assay; type: functional, cell-based; conditions: HT-29, 72 h
[26] = test system: EOL1; assay: Induction of apoptosis in human EOL-1 cells assessed as live cells at 2.8 uM after 24 hrs by Annexin-V FITC/7-AAD staining based flow cytometric method (reference value: 97.5%); type: functional
[27] = test system: MOLM-13; assay: Induction of apoptosis in human MOLM13 cells assessed as necrotic cells at 1.1 uM after 24 hrs by Annexin-V FITC/7-AAD staining based flow cytometric method (reference value: 0%); type: functional
[28] = test system: EOL1; assay: Induction of apoptosis in human EOL-1 cells assessed as late apoptotic cells at 1.1 uM after 24 hrs by Annexin-V FITC/7-AAD staining based flow cytometric method (reference value: 0.535%); type: functional
[29] = target: Transcription factor p65 (Homo sapiens) (UniProt Q04206); assay: Inhibition of NFkappaB p65 in human EOL-1 cells at 10 uM after 72 hrs by immunoblotting method; type: cell-based; how it was run: as §2
[30] = test system: MOLM-13; assay: Induction of apoptosis in human MOLM13 cells assessed as early apoptotic cells at 0.56 uM after 24 hrs by Annexin-V FITC/7-AAD staining based flow cytometric method (reference value: 11.8%); type: functional
[31] = test system: EOL1; assay: Induction of apoptosis in human EOL-1 cells assessed as caspase-3 activation at 10 uM after 72 hrs by immunoblotting analysis; type: functional, cell-based
How it was run: (§3)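 EOL-1 cells (RPMI 1640, 10% FBS, 37 °C, 5% CO2) exposed 72 h; compounds at 10 μM, PKC412 at 10 nM. Harvested, PBS-washed, lysed in hypertonic NP-40 buffer with protease/phosphatase inhibitors; SDS-PAGE, PVDF transfer, rabbit monoclonal cleaved caspase-3 (Asp175) antibody 12 h, secondary 1 h, chemiluminescent detection; β-actin loading control. Representative blots of three independent experiments.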

[32] = test system: EOL1; assay: Synergistic antileukemic activity against human EOL-1 cells assessed as concentration required for <= 75% cell survival after 72 hrs in presence of midostaurin by CellTiter 96 AQueous One solution cell proliferation assay; type: functional
[33] = test system: MOLM-13; assay: Induction of apoptosis in human MOLM13 cells assessed as early apoptotic cells at 1.1 uM after 24 hrs by Annexin-V FITC/7-AAD staining based flow cytometric method (reference value: 11.8%); type: functional
[34] = test system: MOLM-13; assay: Induction of apoptosis in human MOLM13 cells assessed as caspase-3 activation at 10 nM after 72 hrs by immunoblotting analysis; type: functional, cell-based; how it was run: as §1
[35] = test system: EOL1; assay: Induction of apoptosis in human EOL-1 cells assessed as caspase-3 activation at 10 nM after 72 hrs by immunoblotting analysis; type: functional, cell-based; how it was run: as §3

Sequence of Transcription factor p65 (Homo sapiens) (Q04206 whole entry): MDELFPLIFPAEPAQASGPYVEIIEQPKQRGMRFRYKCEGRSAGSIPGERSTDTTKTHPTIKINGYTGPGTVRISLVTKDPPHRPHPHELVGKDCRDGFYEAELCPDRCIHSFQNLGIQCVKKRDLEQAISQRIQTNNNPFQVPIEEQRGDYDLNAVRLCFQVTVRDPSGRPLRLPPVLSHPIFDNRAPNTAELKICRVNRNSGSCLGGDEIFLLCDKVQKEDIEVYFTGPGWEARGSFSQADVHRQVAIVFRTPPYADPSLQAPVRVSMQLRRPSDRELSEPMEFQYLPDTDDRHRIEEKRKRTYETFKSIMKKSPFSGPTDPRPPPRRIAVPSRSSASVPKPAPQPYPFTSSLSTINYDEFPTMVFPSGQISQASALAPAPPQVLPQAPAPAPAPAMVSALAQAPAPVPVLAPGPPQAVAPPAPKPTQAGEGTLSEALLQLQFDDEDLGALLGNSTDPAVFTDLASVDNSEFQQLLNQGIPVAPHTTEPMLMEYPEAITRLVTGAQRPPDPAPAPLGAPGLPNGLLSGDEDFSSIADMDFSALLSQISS

inhibition [15]: Active
inhibition [29]: Active
Compound: C=C(C)C(=O)O[C@H]1C[C@@]2(C)OC(=CC2=O)/C(CO)=C\[C@H]2OC(=O)C(=C)[C@H]12 [GOIAZENSOLIDE]
Activity [1]: 99.8%
Activity [2]: 0.392%
Activity [3]: 97.7%
Activity [4]: 0.281%
Activity [5]: Active
Activity [6]: 91.7%
Activity [7]: 1.96%
IC50 [8]: 860 nM
Activity [9]: 1.84%
Activity [10]: 81.8%
Activity [11]: 0.42 µM
Activity [12]: 3.99%
Activity [13]: 0.189%
Activity [14]: 0.306%
Activity [16]: 3.18%
Activity [17]: 0%
Activity [18]: 6.18%
Activity [19]: 94.6%
Activity [20]: 2.54%
Activity [21]: 2.4%
IC50 [22]: 1100 nM
Activity [23]: 0.135%
Activity [24]: 0.203%
IC50 [25]: 560 nM
Activity [26]: 0.01%
Activity [27]: 1.86%
Activity [28]: 93.3%
Activity [30]: 14.7%
Activity [31]: Active
Activity [32]: 0.56 µM
Activity [33]: 0.958%

Compound: CO[C@@H]1[C@H](N(C)C(=O)c2ccccc2)C[C@H]2O[C@]1(C)n1c3ccccc3c3c4c(c5c6ccccc6n2c5c31)C(=O)NC4
Activity [34]: Active
Activity [35]: Active
